Measurements gathered from unrelated publications.
Lines come from different studies, so protocols differ.
Target: D(3) dopamine receptor (DRD3, Homo sapiens, UniProt P35462)
Technique: radioligand

Compound | test | conditions | Ki
Oc1ccc(CCC2=NCCN2CCc2ccccc2)cc1 | ligand displacement |  | 0.832 µM
CN(C[C@@H]1C[C@H]1CCNC(=O)c1cc2ccccc2[nH]1)[C@@H]1Cc2cccc3[nH]c(=O)n(c23)C1 | ligand displacement | cell membranes | 0.0546 µM
O=C1c2ccccc2CCN1CCCCN1CCN(c2cccc(Cl)c2Cl)CC1 | ligand displacement |  | 0.001 µM
CCCCN1CCC(COC(=O)c2ccc(N)c(OCF)c2)CC1 | cell-free assay |  | 3.09 µM
COc1ccc(CCC2=NCCN2CCc2ccccc2)cc1 | ligand displacement |  | > 10 µM
CCN(CC)c1ccc(C2Nc3ccc(C(=O)c4ccccc4)cc3NC3=C2C(=O)CC(C)(C)C3)cc1 (stereo not drawn) | cell-free assay |  | > 10 µM
COc1ccccc1N1CCN(CCCCNC(=O)c2cc3cc(OCCF)ccc3[nH]2)CC1 | cell-free assay |  | 0.0004 µM
CCOc1c(O)cc(Br)c2c1CN1CCc3cc(OCC(F)F)c(O)cc3[C@@H]1C2 | cell-free assay |  | 1.91 µM
C[C@@H]1Cc2ccccc2N1C(=O)NCCCCN(C)[C@@H]1Cc2cccc3[nH]c(=O)n(c23)C1 | ligand displacement | cell membranes | 0.3 µM
Oc1cccc(CCC2=NCCN2CCc2ccccc2)c1 | ligand displacement |  | > 10 µM
CC1Cc2ccccc2N1C(=O)NCCCCN(C)[C@H]1CNc2ccccc2C1 (stereo partly drawn) | ligand displacement | cell membranes | 0.274 µM
COc1ccc2c(c1)C(=O)N(CCN1CCN(c3ccccc3OC)CC1)C2 | ligand displacement |  | 0.208 µM
